This note sets out measurements from ChEMBL document CHEMBL1152588, “New potent P-glycoprotein modulators with the cucurbitane scaffold and their synergistic interaction with doxorubicin on resistant cancer cells” (Bioorg Med Chem, 2009).

In data set [1] the target is T1, ATP-dependent translocase ABCB1 (Homo sapiens, UniProt P08183). As to the kind of experiment: Reversal of human MDR1-mediated multidrug resistance in mouse L5178Y cells expressing MDR1 assessed as forward scatter count measured by cell size ratio at 2 uM after 10 mins by flow cytometry. Type of data set: cell-based. The method in brief: (§1)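 Parental and MDR1-transfected L5178 cells at 2×10^6/mL in serum-free McCoy's 5A. Compound (0.5–20 µM; verapamil 22 µM as positive control) added 10 min at room temperature, then rhodamine 123 20 min at 37 °C. Cells washed twice, resuspended in PBS, flow cytometry on 10,000 cells (FSC, SSC, mean FL-1). FAR = (MDR treated/MDR control)/(parental treated/parental control); single representative experiment.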
T1 sequence (P08183 whole entry): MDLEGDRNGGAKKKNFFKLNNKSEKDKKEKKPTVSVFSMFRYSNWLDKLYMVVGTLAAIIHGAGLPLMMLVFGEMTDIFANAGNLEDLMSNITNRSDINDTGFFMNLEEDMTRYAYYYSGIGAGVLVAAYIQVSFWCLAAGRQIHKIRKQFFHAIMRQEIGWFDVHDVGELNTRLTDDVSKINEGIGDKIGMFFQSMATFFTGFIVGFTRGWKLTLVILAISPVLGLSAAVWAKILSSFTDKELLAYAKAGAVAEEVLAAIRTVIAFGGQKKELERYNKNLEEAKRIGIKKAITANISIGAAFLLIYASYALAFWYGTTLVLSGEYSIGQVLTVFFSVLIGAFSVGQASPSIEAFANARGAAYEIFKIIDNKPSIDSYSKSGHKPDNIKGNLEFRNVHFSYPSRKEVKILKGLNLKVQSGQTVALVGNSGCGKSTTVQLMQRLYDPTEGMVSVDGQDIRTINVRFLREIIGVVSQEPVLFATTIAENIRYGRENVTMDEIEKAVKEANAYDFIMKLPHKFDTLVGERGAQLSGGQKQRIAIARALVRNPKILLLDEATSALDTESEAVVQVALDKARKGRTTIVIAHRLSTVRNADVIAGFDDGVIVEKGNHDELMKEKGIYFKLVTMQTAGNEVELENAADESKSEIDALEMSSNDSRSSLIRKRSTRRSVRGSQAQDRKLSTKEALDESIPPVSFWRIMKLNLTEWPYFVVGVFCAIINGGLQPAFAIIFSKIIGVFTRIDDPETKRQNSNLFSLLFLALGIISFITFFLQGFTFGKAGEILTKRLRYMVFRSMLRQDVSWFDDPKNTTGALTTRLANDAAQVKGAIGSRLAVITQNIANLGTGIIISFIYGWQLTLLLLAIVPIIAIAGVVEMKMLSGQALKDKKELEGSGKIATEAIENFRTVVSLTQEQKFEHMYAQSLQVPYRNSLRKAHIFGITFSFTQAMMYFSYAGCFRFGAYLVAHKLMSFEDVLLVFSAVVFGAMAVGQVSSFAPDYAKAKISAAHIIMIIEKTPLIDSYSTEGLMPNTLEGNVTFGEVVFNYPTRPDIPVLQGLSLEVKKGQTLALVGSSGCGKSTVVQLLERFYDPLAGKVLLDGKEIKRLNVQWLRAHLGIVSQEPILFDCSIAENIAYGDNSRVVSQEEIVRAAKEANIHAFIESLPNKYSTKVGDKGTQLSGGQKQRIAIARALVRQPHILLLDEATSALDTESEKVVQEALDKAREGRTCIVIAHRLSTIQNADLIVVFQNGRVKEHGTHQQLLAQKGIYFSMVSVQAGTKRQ

Data set [2] has as its target T1, ATP-dependent translocase ABCB1. As to the kind of experiment: Reversal of human MDR1-mediated multidrug resistance in mouse L5178Y cells expressing MDR1 assessed as forward scatter count measured by cell size ratio at 20 uM after 10 mins by flow cytometry. Format: cell-based. In outline:
as §1
(In flow cytometry, cells or beads pass a laser one at a time.)

Data set [3] shares this target. As to the kind of experiment: Reversal of human MDR1-mediated multidrug resistance in mouse L5178Y cells expressing MDR1 assessed as side scatter count measured by cell size ratio at 2 uM after 10 mins by flow cytometry. Type of data set: cell-based. In outline: as §1
Data set [4] shares this target. Kind of data set: Reversal of human MDR1-mediated multidrug resistance in mouse L5178Y cells expressing MDR1 assessed as side scatter count measured by cell size ratio at 20 uM after 10 mins by flow cytometry. Format: cell-based. In outline: as §1
The target is the same in data set [5]. Kind of data set: Reversal of human MDR1-mediated multidrug resistance in mouse L5178Y cells expressing MDR1 assessed as mean fluorescence intensity of rhodamine-123 uptake at 2 uM after 10 mins by flow cytometry. Format: cell-based. The method in brief:
as §1

The target is the same in data set [6]. As to the kind of experiment: Reversal of human MDR1-mediated multidrug resistance in mouse L5178Y cells expressing MDR1 assessed as mean fluorescence intensity of rhodamine-123 uptake at 20 uM after 10 mins by flow cytometry. Type of data set: cell-based. The method in brief: as §1
Data set [7] has the same target. As to the kind of experiment: Reversal of human MDR1-mediated multidrug resistance in mouse L5178Y cells expressing MDR1 assessed as fluorescence activity ratio at 2 uM after 10 mins by rhodamine-123 exclusion test. Format: cell-based. In outline:
as §1

Data set [8] has the same target. Kind of data set: Reversal of human MDR1-mediated multidrug resistance in mouse L5178Y cells expressing MDR1 assessed as fluorescence activity ratio at 20 uM after 10 mins by rhodamine-123 exclusion test. Format: cell-based. In outline: as §1
Data set [9] concerns L5178Y. Kind of data set: Reversal of multidrug resistance in mouse L5178Y cells assessed as mean fluorescence intensity of rhodamine-123 uptake after 10 mins by flow cytometry. Format: functional. The method in brief:
as §1

Data set [10] has as its system L5178Y. As to the kind of experiment: Reversal of human MDR1-mediated multidrug resistance in mouse L5178Y cells expressing MDR1 assessed as mean fluorescence intensity of rhodamine-123 uptake after 10 mins by flow cytometry. Format: functional. In outline: as §1
The test system of data set [11] is L5178Y. Kind of data set: Antiproliferative activity against mouse L5178Y cells after 72 hrs by MTT assay. Type of data set: functional. As to conditions: read-out: ID50 (the source's name). The method in brief: (§2)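 L5178 mouse T-cell lymphoma cells, parental or transfected with human MDR1 via pHa MDR1/A retrovirus. Transfected cells were kept under 60 ng/mL colchicine. Cells grew in McCoy's 5A with 10% heat-inactivated horse serum at 37 °C, 5% CO2. 1×10^4 cells/well with rising compound concentrations, 72 h at 37 °C. MTT 4 h, SDS 10% overnight, OD 550 nm (ref 630 nm). % inhibition vs cell/medium controls; ID50 mean ± SD of three experiments.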
Background: Tetrazolium assays rely on reduction of a dye to a coloured formazan, in cell work by metabolically active cells.

Data set [12] deals with L5178Y. Kind of data set: Antiproliferative activity against multidrug resistance mouse L5178Y cells expressing human MDR1 after 72 hrs by MTT assay. Format: functional. As to conditions: read-out: ID50 (the source's name). In outline: as §2
Data set [13] concerns L5178Y. Kind of data set: Potentiation of doxorubicin-induced anticancer activity against mouse L5178Y cells expressing MDR1 assessed as fractional inhibitory concentration after 72 hrs by checkerboard microplate assay. Type of data set: functional. The method in brief: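 Checkerboard combination on MDR1-transfected L5178 lymphoma cells: doxorubicin diluted along one plate axis, resistance modifier along the other; 5×10^4 cells/well; 72 h at 37 °C in CO2 incubator; growth read by MTT staining. FIC = ID50 in combination/ID50 alone for each agent; summed FIX <0.5 synergism, 0.51–1 additive, 1–2 indifferent, >2 antagonism.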

Data set [14] concerns the target T1, ATP-dependent translocase ABCB1. As to the kind of experiment: Reversal of human MDR1-mediated multidrug resistance in mouse L5178Y cells expressing MDR1 assessed as forward scatter count measured by cell size ratio at 0.5 uM after 10 mins by flow cytometry. Type of data set: cell-based. The method in brief: as §1
The target is the same in data set [15]. Kind of data set: Reversal of human MDR1-mediated multidrug resistance in mouse L5178Y cells expressing MDR1 assessed as forward scatter count measured by cell size ratio at 1 uM after 10 mins by flow cytometry. Type of data set: cell-based. The method in brief:
as §1

The target is the same in data set [16]. Kind of data set: Reversal of human MDR1-mediated multidrug resistance in mouse L5178Y cells expressing MDR1 assessed as side scatter count measured by cell size ratio at 0.5 uM after 10 mins by flow cytometry. Format: cell-based. The method in brief: as §1
Data set [17] shares this target. As to the kind of experiment: Reversal of human MDR1-mediated multidrug resistance in mouse L5178Y cells expressing MDR1 assessed as side scatter count measured by cell size ratio at 1 uM after 10 mins by flow cytometry. Type of data set: cell-based. In outline: as §1
Data set [18] has the same target. As to the kind of experiment: Reversal of human MDR1-mediated multidrug resistance in mouse L5178Y cells expressing MDR1 assessed as mean fluorescence intensity of rhodamine-123 uptake at 0.5 uM after 10 mins by flow cytometry. Type of data set: cell-based. The method in brief:
as §1

Data set [19] has the same target. Kind of data set: Reversal of human MDR1-mediated multidrug resistance in mouse L5178Y cells expressing MDR1 assessed as mean fluorescence intensity of rhodamine-123 uptake at 1 uM after 10 mins by flow cytometry. Format: cell-based. In outline:
as §1

Data set [20] has the same target. As to the kind of experiment: Reversal of human MDR1-mediated multidrug resistance in mouse L5178Y cells expressing MDR1 assessed as fluorescence activity ratio at 0.5 uM after 10 mins by rhodamine-123 exclusion test. Format: cell-based. In outline:
as §1

Data set [21] has the same target. As to the kind of experiment: Reversal of human MDR1-mediated multidrug resistance in mouse L5178Y cells expressing MDR1 assessed as fluorescence activity ratio at 1 uM after 10 mins by rhodamine-123 exclusion test. Type of data set: cell-based. The method in brief: as §1
Data set [22] can be described thus: Octanol-water partition coefficient, log D of the compound. Type of data set: physicochemical.
The test system of data set [23] is L5178Y. As to the kind of experiment: Reversal of human MDR1-mediated multidrug resistance in mouse L5178Y cells expressing MDR1 fluorescence activity ratio of rhodamine-123 uptake after 10 mins by flow cytometry.

On to `CO[C@H]1C=C2[C@@H](CC[C@H](O)C2(C)C)[C@]2(C)CC[C@]3(C)[C@@H]([C@H](C)C[C@@H](O)C=C(C)C)CC[C@@]3(C)[C@H]12` [KARAVELAGENIN C], for which the Activity in [1] is 468.8; in data set [2] it was 551.8; in [3], 215.4; in data set [4] it was 206.8; in data set [5], 365.7; in data set [6], 399.5. The Activity in [7] came out at 42.1; in data set [8], 46; with L5178Y [9], 1034.3; with L5178Y [10], 9.5; in data set [14], 456.4; in data set [15] it was 460.7. Besides, the Activity worked out at 215.3 in data set [16]; 217.8 in [17]; 12.7 in data set [18]; 130 in data set [19]; 1.5 in data set [20]; 15 in [21]. The IC50 in the data set with L5178Y [11] came to 6.3 µM; in the data set on L5178Y [12] it was 16.8 µM. Further, the “fractional inhibitory concentration index (FICI)” value in the data set on L5178Y [13] came to 0.28. The compound also had a logD in [22] of 7.3.

For `COc1ccc(CCN(C)CCCC(C#N)(c2ccc(OC)c(OC)c2)C(C)C)cc1OC` (centres undefined) [VERAPAMIL], in the data set with L5178Y [10], the Activity is given as 97.1. Besides, the FAR in the data set on L5178Y [23] came to 7.4.

The logD is lipophilicity at a set pH, counting ionised and neutral species. Read a low logD as a more hydrophilic compound.
